Measurements as given in ChEMBL document CHEMBL5113539, “Dihydromaniwamycin E, a Heat-Shock Metabolite from Thermotolerant Streptomyces sp. JA74, Exhibiting Antiviral Activity against Influenza and SARS-CoV-2 Viruses” (J Nat Prod, 2022).

Tests used:
Influenza A virus = assay: Antiviral activity against influenza A virus A/Puerto Rico/8/34 (H1N1) infected in dog MDCK cells assessed as inhibition of viral cytopathic effect incubated for 48 hrs by crystal violet staining based plaque assay; type: functional, organism-based
Procedure, shortened: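 MDCK cells were grown in MEM with 10% FBS at 37 °C and 5% CO2. Compound was premixed with A/PR/8/34 (H1N1) containing 50–200 pfu for 30 min at room temperature. The mixture was adsorbed onto an MDCK monolayer for 30 min at 37 °C, washed, and incubated 2 days. Plaques were counted after crystal violet staining, and IC50 was taken from a logit–log plot.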

Vero C1008 = assay: Cytotoxicity against African green monkey VeroE6T cells assessed as reduction in cell viability after 2 to 3 days by MTT assay; type: toxicity, cell-based; settings: chlorocebus sabaeus, time 2-3 day
SARS-CoV-2 [1] = assay: Antiviral activity against SARS-CoV-2 infected in human 293TA cells assessed as reduction in cytopathic effect after 2 to 3 days by MTT assay; type: functional, organism-based; settings: Severe acute respiratory syndrome coronavirus 2, 293TA
[2] = Cytotoxicity against human 293TA cells assessed as reduction in cell viability after 2 to 3 days by MTT assay; type: toxicity, cell-based; settings: time 2-3 day
SARS-CoV-2 [3] = assay: Antiviral activity against SARS-CoV-2 infected in African green monkey VeroE6T cells assessed as reduction in cytopathic effect after 2 to 3 days by MTT assay; type: functional, organism-based, Vero E6; settings: Severe acute respiratory syndrome coronavirus 2, Vero C1008

SMILES	IC50 (Influenza A virus) [µM]	Activity (Vero C1008)	IC50 (SARS-CoV-2 [1]) [µM]	Activity [2]	IC50 (SARS-CoV-2 [3]) [µM]
CCCCCC/[N+]([O-])=N/[C@H](C)[C@H](C)O	25.7	Non-Toxic	19.7	Non-Toxic	
CCCC/C=C/[N+]([O-])=N/[C@H](C)[C@H](C)O	63.2	Non-Toxic	9.7	Non-Toxic	16.4
CCC(CC)COC(=O)[C@H](C)N[P@](=O)(OC[C@H]1O[C@@](C#N)(c2ccc3c(N)ncnn23)[C@H](O)[C@@H]1O)Oc1ccccc1 [REMDESIVIR]					0.9
